# Results: ChEMBL document CHEMBL1949587 (Bioorg Med Chem, 2012)
# Active and inactive are the calls of the source. The calls are words filed in the database; no cut-off is given here.
# Assays:
# HUVEC [1] = test: Selectivity ratio of IC50 for human HCT116 cells to IC50 for HUVEC cells
# HUVEC [2] = test: Antiangiogenic activity in HUVEC assessed as inhibition of VEGF-induced cell proliferation after 4 days; type: functional, cell-based; conditions: Homo sapiens, 96 h
# How it was run: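 HUVECs maintained in RPMI1640 with 10% FCS, 50 μg/mL heparin and ECGS, then seeded at 3000 cells/well in RPMI1640 with 5% FCS and 20 ng/mL VEGF, with compound at serially diluted concentrations. Incubated at 37 °C, 5% CO₂. Read-out is Cell Counting Kit-8, absorbance at 450 nm. Inhibition = (1−T/C)×100 against untreated control.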
# HCT-116 = test: Antiproliferative activity against human HCT116 cells; type: cell-based
# [3] = Clearance in mouse liver microsome at 5 uM after 60 mins by LC-MS/MS analysis; type: ADME; conditions: liver microsomes, read-out: CLH
# How it was run: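 Test compound at 5 µM incubated with mouse liver microsomes, 1.0 mg protein/mL, in 50 mM potassium phosphate pH 7.4 at 37 °C. Started by adding NADPH generating system (glucose 6-phosphate 3.2 mM, β-NADP 2.6 mM, MgCl2 6.5 mM). Substrate depletion measured against internal standard. Intrinsic clearance is the first-order decay constant normalized to protein.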
# [4] = Solubility of the compound in fasted state simulated intestinal fluid at 10 mM after 2 hrs by HPLC-UV analysis; type: physicochemical
# How it was run: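 Triplicate samples made from 10 mM DMSO stocks. DMSO evaporated (1 h), residue dissolved in FaSSIF and shaken 2 h. Solutions filtered, filtrate analysed by UV or HPLC-UV against a four-point calibration curve from the stocks. Result in µg/mL.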
# Calu-6 [5] = test: Antitumor activity against human Calu6 cells xenografted in BALB/c mouse assessed as tumor growth inhibition at 600 mg/kg, po for 11 days relative to control; type: functional; conditions: Calu-6, 264 h, read-out: TGI
# How it was run: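 Calu-6 cells in Hanks' balanced salt solution implanted s.c. in the flank of female Balb/c nude mice, 5.0×10⁶ per mouse. Oral dosing once daily for 11 days, starting at tumor volume 150 mm³. Volume = 1/2 × long × short². Tumor growth inhibition taken from change in volume of the treated group against change in controls.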
# Calu-6 [6] = test: Antiangiogenic activity in human Calu6 cells xenografted in BALB/c mouse assessed as microvessel density reduction at 300 mg/kg, po after 11 days by immunohistochemical staining method; type: functional; set-up: scale not given: the % may be the effect or the level left; conditions: dose 600 mg/kg, in the assay text read “600 mg/kg” for “300 mg/kg”
# How it was run: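 Female Balb/c nude mice given Calu-6 cells s.c. in the flank, 5.0×10⁶ cells per mouse. Dosing was oral, once daily for 11 days, starting once tumors reached 150 mm³. Tumors taken 24 h after the last dose and frozen-sectioned from the mid-portion. Vessels stained with anti-mouse CD31 and counted by image analysis. Density decrease expressed against control.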
# [7] = molecular target: Vascular endothelial growth factor receptor 2 (Homo sapiens, UniProt P35968); test: Inhibition of VEGFR2
# Calu-6 [8] = test: Antitumor activity against human Calu6 cells xenografted in BALB/c mouse assessed as tumor growth inhibition at 80 mg/kg, po qd for 11 days; type: functional, organism-based; set-up: dose 80 mg/kg
# How it was run: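 Female Balb/c nude mice carried s.c. flank Calu-6 xenografts, 5.0×10⁶ cells in Hanks' solution. At 200 mm³, mice were randomized into 4 groups (n = 5): vehicle, 150 mg/kg, sunitinib 80 mg/kg, or both. Each group dosed orally once daily for 11 days. Volume = 1/2 × long × short². Inhibition from volume change against control.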
# [9] = Toxicity in human Calu6 cells xenografted po dosed BALB/c mouse assessed as body weight change administered qd for 11 days; conditions: in vivo
# Vascular endothelial growth factor receptor 2, sequence (P35968 whole entry): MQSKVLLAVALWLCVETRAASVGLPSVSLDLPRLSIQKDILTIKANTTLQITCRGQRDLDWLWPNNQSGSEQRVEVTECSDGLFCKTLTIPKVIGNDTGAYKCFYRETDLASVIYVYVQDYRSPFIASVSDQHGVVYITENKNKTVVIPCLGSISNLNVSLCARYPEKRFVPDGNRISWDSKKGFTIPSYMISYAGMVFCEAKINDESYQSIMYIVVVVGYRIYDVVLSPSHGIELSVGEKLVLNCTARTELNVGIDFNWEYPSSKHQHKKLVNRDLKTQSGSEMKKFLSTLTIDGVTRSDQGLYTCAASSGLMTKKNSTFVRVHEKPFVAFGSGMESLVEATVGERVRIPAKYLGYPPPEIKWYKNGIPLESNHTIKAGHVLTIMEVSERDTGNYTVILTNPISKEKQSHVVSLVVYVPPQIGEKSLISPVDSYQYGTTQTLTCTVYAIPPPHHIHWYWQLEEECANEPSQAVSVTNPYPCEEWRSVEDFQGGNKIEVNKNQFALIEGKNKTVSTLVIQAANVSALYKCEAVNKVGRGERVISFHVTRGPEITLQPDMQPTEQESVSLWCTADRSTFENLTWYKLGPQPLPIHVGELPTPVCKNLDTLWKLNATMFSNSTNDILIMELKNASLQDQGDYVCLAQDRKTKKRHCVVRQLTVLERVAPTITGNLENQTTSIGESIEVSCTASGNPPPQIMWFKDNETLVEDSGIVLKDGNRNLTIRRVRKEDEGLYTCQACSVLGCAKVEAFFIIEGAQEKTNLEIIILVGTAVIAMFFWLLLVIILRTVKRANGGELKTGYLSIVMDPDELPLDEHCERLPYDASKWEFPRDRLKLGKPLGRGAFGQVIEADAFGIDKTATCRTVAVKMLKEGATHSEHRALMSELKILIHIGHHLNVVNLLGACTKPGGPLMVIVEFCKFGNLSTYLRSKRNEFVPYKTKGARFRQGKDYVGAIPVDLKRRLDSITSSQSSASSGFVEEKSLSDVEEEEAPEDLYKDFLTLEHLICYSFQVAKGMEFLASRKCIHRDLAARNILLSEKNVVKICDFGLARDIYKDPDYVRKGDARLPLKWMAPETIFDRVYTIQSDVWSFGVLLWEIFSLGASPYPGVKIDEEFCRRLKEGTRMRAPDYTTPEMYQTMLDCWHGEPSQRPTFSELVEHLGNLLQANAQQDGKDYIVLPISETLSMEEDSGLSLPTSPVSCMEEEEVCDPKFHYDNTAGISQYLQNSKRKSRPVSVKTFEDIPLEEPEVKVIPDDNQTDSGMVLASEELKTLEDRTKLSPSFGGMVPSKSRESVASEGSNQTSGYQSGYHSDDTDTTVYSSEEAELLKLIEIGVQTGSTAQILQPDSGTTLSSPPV
structure (smiles),measurement,setting,value
COc1ccc(C(N)=O)cc1/C=C/c1cccc(C#N)c1,Ratio IC50,HUVEC [1],0.4
same,IC50,HUVEC [2],49 µM
same,IC50,HCT-116,19 µM
CNC(=O)c1ccc(OC)c(/C=C/c2ccc(Cl)cc2)c1,microsomal CLint at 5 µM,[3],331 µL/min/mg
same,Ratio IC50,HUVEC [1],84
same,IC50,HUVEC [2],0.19 µM
same,IC50,HCT-116,16 µM
same,"solubility at 2 h, 10000 µM",[4],24 µg/mL
COc1ccc(C(=O)NCCO)cc1/C=C/c1ccc(Cl)cc1,microsomal CLint at 5 µM,[3],73 µL/min/mg
same,Ratio IC50,HUVEC [1],19
same,IC50,HUVEC [2],0.91 µM
same,IC50,HCT-116,17 µM
same,"solubility at 2 h, 10000 µM",[4],16 µg/mL
COc1ccc(C(N)=O)cc1/C=C/c1ccccc1Cl,Ratio IC50,HUVEC [1],2.2
same,IC50,HUVEC [2],23 µM
same,IC50,HCT-116,> 50 µM
COc1ccc(C(N)=O)cc1/C=C/c1ccc(Cl)cc1F,Ratio IC50,HUVEC [1],>5.9
same,IC50,HUVEC [2],1.7 µM
same,IC50,HCT-116,> 10 µM
COc1ccc(C(N)=O)cc1/C=C\c1ccc(Cl)cc1,microsomal CLint at 5 µM,[3],544 µL/min/mg
same,Ratio IC50,HUVEC [1],10
same,IC50,HUVEC [2],2.9 µM
same,IC50,HCT-116,29 µM
same,"solubility at 2 h, 10000 µM",[4],137 µg/mL
COc1ccc(C(N)=O)cc1/C=C/c1ccccc1F,Ratio IC50,HUVEC [1],13
same,IC50,HUVEC [2],2 µM
same,IC50,HCT-116,26 µM
COc1ccc(C(N)=O)cc1/C=C/c1ccc([N+](=O)[O-])cc1,Ratio IC50,HUVEC [1],4.7
same,IC50,HUVEC [2],4.7 µM
same,IC50,HCT-116,22 µM
COc1ccc(C(N)=O)cc1COc1ccc(Cl)c(C)c1,microsomal CLint at 5 µM,[3],414 µL/min/mg
same,Ratio IC50,HUVEC [1],>78
same,inhibition in vivo at 600 mg/kg,Calu-6 [5],14%
same,Activity,Calu-6 [6],0%
same,IC50,HUVEC [2],0.64 µM
same,IC50,HCT-116,> 50 µM
same,IC50,[7],> 50 µM
COc1ccc(C(=O)O)cc1COc1ccc(Cl)c(C)c1,IC50,HUVEC [2],> 50 µM
same,IC50,HCT-116,> 50 µM
COc1ccc(C(C)=O)cc1COc1ccc(Cl)cc1,Ratio IC50,HUVEC [1],33
same,IC50,HUVEC [2],1.2 µM
same,IC50,HCT-116,39 µM
COc1ccc(C(C)=O)cc1COc1cccc(C)c1,Ratio IC50,HUVEC [1],8.6
same,IC50,HUVEC [2],2.8 µM
same,IC50,HCT-116,24 µM
CN1CCN(CCOc2ccc(C(N)=O)cc2/C=C/c2ccc(Cl)cc2)CC1,microsomal CLint at 5 µM,[3],251 µL/min/mg
same,Ratio IC50,HUVEC [1],0.8
same,IC50,HUVEC [2],9.5 µM
same,IC50,HCT-116,7.5 µM
same,"solubility at 2 h, 10000 µM",[4],164 µg/mL
COc1ccc(C#N)cc1COc1ccc(Cl)c(C)c1,Ratio IC50,HUVEC [1],>33
same,IC50,HUVEC [2],1.5 µM
same,IC50,HCT-116,> 50 µM
COc1ccc(C(N)=O)cc1/C=C/c1ccccc1OC(F)(F)F,Ratio IC50,HUVEC [1],4
same,IC50,HUVEC [2],8.9 µM
same,IC50,HCT-116,36 µM
COc1ccc(C(N)=O)cc1/C=C/c1cccc(Cl)c1,Ratio IC50,HUVEC [1],0.6
same,IC50,HUVEC [2],24 µM
same,IC50,HCT-116,15 µM
CN(C)CCOc1ccc(C(N)=O)cc1/C=C/c1ccc(Cl)cc1,microsomal CLint at 5 µM,[3],288 µL/min/mg
same,Ratio IC50,HUVEC [1],0.6
same,IC50,HUVEC [2],8.4 µM
same,IC50,HCT-116,4.9 µM
same,"solubility at 2 h, 10000 µM",[4],109 µg/mL
COc1ccc(C(C)=O)cc1COc1ccc(Cl)c(C)c1,Ratio IC50,HUVEC [1],26
same,inhibition in vivo at 600 mg/kg,Calu-6 [5],34%
same,Activity,Calu-6 [6],15%
same,IC50,HUVEC [2],1.3 µM
same,IC50,HCT-116,34 µM
same,IC50,[7],> 50 µM
COc1ccc(C(N)=O)cc1/C=C/c1ccc(C#N)cc1,Ratio IC50,HUVEC [1],5.2
same,IC50,HUVEC [2],3.1 µM
same,IC50,HCT-116,16 µM
CCNC(=O)c1ccc(OC)c(/C=C/c2ccc(Cl)cc2)c1,microsomal CLint at 5 µM,[3],187 µL/min/mg
same,Ratio IC50,HUVEC [1],94
same,IC50,HUVEC [2],0.16 µM
same,IC50,HCT-116,15 µM
same,"solubility at 2 h, 10000 µM",[4],9 µg/mL
CCCOc1ccc(C(N)=O)cc1/C=C/c1ccc(Cl)cc1,microsomal CLint at 5 µM,[3],83 µL/min/mg
same,Ratio IC50,HUVEC [1],38
same,IC50,HUVEC [2],1.3 µM
same,IC50,HCT-116,> 50 µM
same,"solubility at 2 h, 10000 µM",[4],4 µg/mL
COc1ccc(C(=O)N(C)C)cc1/C=C/c1ccc(Cl)cc1,Ratio IC50,HUVEC [1],14
same,IC50,HUVEC [2],2.5 µM
same,IC50,HCT-116,35 µM
CCN(CC)CCNC(=O)c1c(C)[nH]c(/C=C2\C(=O)Nc3ccc(F)cc32)c1C [SUNITINIB],TGI,Calu-6 [8],Active
same,MTD at 264 h,[9],80 mg/kg
